Laboratory results published in ChEMBL document CHEMBL2010782, “Combination of a Beta adrenoceptor modulator and a norepinephrine-serotonin uptake inhibitor for the treatment of obesity” (ACS Med Chem Lett, 2011).
Calls of active or inactive are those of the source. The calls are words filed in the database; no cut-off is given here.

What was measured:
[1] = target: T1, Beta-3 adrenergic receptor (Homo sapiens, UniProt P13945); assay: Agonist activity at human adrenergic beta3 receptor expressed in DHB-11 CHO cells assessed as cAMP accumulation after 20 mins by scintillation proximity assay; format: functional, cell-based
Target sequence in this assay (P13945 whole entry): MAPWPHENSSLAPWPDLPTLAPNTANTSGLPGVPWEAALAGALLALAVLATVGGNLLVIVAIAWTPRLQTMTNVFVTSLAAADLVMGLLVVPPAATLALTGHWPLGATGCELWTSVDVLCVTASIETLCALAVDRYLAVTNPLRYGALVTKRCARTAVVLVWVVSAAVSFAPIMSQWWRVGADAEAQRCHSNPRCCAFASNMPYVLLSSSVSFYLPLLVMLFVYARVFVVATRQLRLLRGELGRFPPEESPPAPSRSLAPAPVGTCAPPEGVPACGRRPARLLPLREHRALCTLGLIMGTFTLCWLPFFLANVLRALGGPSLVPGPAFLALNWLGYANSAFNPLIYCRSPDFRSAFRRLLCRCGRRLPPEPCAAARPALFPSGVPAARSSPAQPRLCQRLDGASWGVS

[2] = target: Beta-3 adrenergic receptor (Rattus norvegicus, UniProt P26255); assay: Agonist activity at rat adrenergic beta3 receptor expressed in DHB-11 CHO cells assessed as cAMP accumulation after 20 mins by scintillation proximity assay; format: functional, cell-based
Sequence of Beta-3 adrenergic receptor (Rattus norvegicus, UniProt P26255) (P26255 whole entry): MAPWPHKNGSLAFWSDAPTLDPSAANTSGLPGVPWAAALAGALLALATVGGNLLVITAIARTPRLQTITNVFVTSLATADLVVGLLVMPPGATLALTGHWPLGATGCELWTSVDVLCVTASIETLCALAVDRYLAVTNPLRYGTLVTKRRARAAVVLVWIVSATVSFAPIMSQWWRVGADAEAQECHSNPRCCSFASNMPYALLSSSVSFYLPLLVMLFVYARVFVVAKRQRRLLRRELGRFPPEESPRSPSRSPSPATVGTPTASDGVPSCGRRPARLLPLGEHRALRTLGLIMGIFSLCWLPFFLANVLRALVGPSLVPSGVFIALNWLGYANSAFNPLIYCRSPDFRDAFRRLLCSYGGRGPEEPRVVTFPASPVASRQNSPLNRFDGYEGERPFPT

[3] = target: T2, Beta-2 adrenergic receptor (Homo sapiens, UniProt P07550); assay: Agonist activity at human adrenergic beta2 receptor expressed in DHB-11 CHO cells assessed as cAMP accumulation after 20 mins by scintillation proximity assay; format: functional, cell-based
Target sequence in this assay (P07550 whole entry): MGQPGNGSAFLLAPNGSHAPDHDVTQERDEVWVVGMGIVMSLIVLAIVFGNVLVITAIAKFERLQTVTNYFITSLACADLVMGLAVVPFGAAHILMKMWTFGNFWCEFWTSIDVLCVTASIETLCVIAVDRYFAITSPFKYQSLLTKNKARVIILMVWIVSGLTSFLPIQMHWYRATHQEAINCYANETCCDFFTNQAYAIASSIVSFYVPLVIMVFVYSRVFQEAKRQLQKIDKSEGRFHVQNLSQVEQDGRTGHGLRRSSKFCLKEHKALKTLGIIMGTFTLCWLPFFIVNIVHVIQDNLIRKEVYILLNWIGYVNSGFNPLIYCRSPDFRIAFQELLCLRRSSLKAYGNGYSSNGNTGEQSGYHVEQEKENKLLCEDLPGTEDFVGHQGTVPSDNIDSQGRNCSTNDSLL

[4] = target: T3, Beta-1 adrenergic receptor (Homo sapiens, UniProt P08588); assay: Agonist activity at human adrenergic beta1 receptor expressed in DHB-11 CHO cells assessed as cAMP accumulation after 20 mins by scintillation proximity assay; format: functional, cell-based
Target sequence in this assay (P08588 whole entry): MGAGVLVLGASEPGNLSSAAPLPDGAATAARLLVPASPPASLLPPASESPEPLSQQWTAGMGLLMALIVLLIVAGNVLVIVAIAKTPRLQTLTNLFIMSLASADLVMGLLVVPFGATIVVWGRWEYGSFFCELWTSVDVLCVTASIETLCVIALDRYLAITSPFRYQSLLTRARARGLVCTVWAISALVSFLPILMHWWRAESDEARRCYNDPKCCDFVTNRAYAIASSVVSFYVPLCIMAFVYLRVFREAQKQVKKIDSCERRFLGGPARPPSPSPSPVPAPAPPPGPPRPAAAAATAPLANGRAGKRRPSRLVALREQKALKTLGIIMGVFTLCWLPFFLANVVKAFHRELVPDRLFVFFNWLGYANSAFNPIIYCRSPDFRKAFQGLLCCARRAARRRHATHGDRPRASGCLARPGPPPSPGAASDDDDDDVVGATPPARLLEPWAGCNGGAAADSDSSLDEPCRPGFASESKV

[5] = target: T3, Beta-1 adrenergic receptor; assay: Displacement of [125I]Iodocyanopindolol from human adrenergic beta1 receptor expressed in insect sf9 cells by scintillation counting
Target sequence in this assay (P08588 whole entry): as above

[6] = target: T2, Beta-2 adrenergic receptor; assay: Displacement of [125I]Iodocyanopindolol from human adrenergic beta2 receptor expressed in insect sf9 cells by scintillation counting
Target sequence in this assay (P07550 whole entry): as the sequence (P07550 whole entry) above

Homo sapiens [7] = organism: Homo sapiens; assay: Inhibition of sibutramine-induced increase in heart rate in human at 30 to 300 mg; format: functional
[8] = Elimination half life in healthy human at 60 mg; format: ADME, organism-based; settings: in vivo, read-out: beta t1/2 (converted)
Procedure, shortened: (§1)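 Healthy human volunteers were dosed and plasma concentrations followed over time. Tmax was taken from the plasma profile, and terminal elimination half-life was estimated after a 60-mg dose.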

[9] = Tmax in healthy human plasma; format: ADME, organism-based; procedure, shortened: as §1
Homo sapiens [10] = organism: Homo sapiens; assay: Inhibition of sibutramine-induced increase in systolic blood pressure in human at 30 to 300 mg; format: functional, Artery
Homo sapiens [11] = organism: Homo sapiens; assay: Inhibition of sibutramine-induced increase in diastolic blood pressure in human at 30 to 300 mg; format: functional, Artery
Rattus norvegicus [12] = assay: Antiobesity activity in po dosed Long-Evans rat assessed as increase in lipid utilization measured after 4 hrs by indirect calorimetry analysis relative to control; format: functional, organism-based
Procedure, shortened: (§2)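 Male Long–Evans rats with diet-induced obesity on a caloric dense diet received single oral doses of 3 or 10 mg/kg, with vehicle-treated rats as controls. Respiratory quotient (lipid utilization) and energy expenditure were followed by indirect calorimetry for about 4 h. Groups were compared by ANOVA with SNK post hoc test, p < 0.05.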

[13] = target: T3, Beta-1 adrenergic receptor; assay: Agonist activity at human adrenergic beta1 receptor expressed in DHB-11 CHO cells assessed as cAMP accumulation after 20 mins by scintillation proximity assay relative to isoproterenol; format: functional, cell-based
Procedure, shortened: (§3)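 Whole-cell functional assay in transfected CHO cells expressing the human receptor, read as stimulated cAMP accumulation. Values are reported as the geometric mean ± standard deviation, with the number of runs (n) given.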
Target sequence in this assay (P08588 whole entry, looked up): as the sequence (P08588 whole entry) above

Rattus norvegicus [14] = assay: Antiobesity activity in Long-Evans rat assessed as decrease in respiratory quotient at 3 to 10 mg/kg, po measured after 4 hrs by indirect calorimetry analysis relative to control; format: functional, organism-based; procedure, shortened: as §2
[15] = target: T2, Beta-2 adrenergic receptor; assay: Agonist activity at human adrenergic beta2 receptor expressed in DHB-11 CHO cells assessed as cAMP accumulation after 20 mins by scintillation proximity assay relative to isoproterenol; format: functional, cell-based; procedure, shortened: as §3
Target sequence in this assay (P07550 whole entry, looked up): as the sequence (P07550 whole entry) above

[16] = target: T1, Beta-3 adrenergic receptor; assay: Agonist activity at human adrenergic beta3 receptor expressed in DHB-11 CHO cells assessed as cAMP accumulation after 20 mins by scintillation proximity assay relative to isoproterenol; format: functional, cell-based
Target sequence in this assay (P13945 whole entry, looked up): as the sequence (P13945 whole entry) above

Rattus norvegicus [17] = assay: Antiobesity activity in po dosed Long-Evans rat assessed as increase in energy expenditure measured after 4 hrs by indirect calorimetry analysis relative to control; format: functional, organism-based; procedure, shortened: as §2
Rattus norvegicus [18] = assay: Antiobesity activity in Long-Evans rat assessed as increase in lipid utilization at 10 mg/kg, po measured after 4 hrs by indirect calorimetry analysis relative to control; format: functional, organism-based; parameters: dose 10 mg/kg; procedure, shortened: as §2
[19] = target: Beta-3 adrenergic receptor (Rattus norvegicus) (UniProt P26255); assay: Agonist activity at rat adrenergic beta3 receptor expressed in DHB-11 CHO cells assessed as cAMP accumulation after 20 mins by scintillation proximity assay relative to isoproterenol; format: functional, cell-based
Sequence of Beta-3 adrenergic receptor (Rattus norvegicus) (P26255 whole entry): as the sequence (P26255 whole entry) above

**Q.** With `CC(C)(Cc1ccc(Oc2ccc(C(N)=O)cn2)cc1)NC[C@H](O)COc1cccc2[nH]c3ccccc3c12` [listing 1 of 3 here] as the compound, how does the EC50 [1] read?
**A.** 2.4 nM

**Q.** And the EC50 [2]?
**A.** 5 nM

**Q.** And the EC50 [3]?
**A.** > 3160 nM

**Q.** And the EC50 [4]?
**A.** > 3160 nM

**Q.** With `CC(C)(Cc1ccc(Oc2ccc(C(N)=O)cn2)cc1)NC[C@H](O)COc1cccc2[nH]c3ccccc3c12` [listing 2 of 3 here] as the compound, how does the Ki [5] read?
**A.** 0.023 nM

**Q.** What about the Ki [6] of the same compound?
**A.** 0.012 nM

**Q.** Which results are given for `CC(C)(Cc1ccc(Oc2ccc(C(N)=O)cn2)cc1)NC[C@H](O)COc1cccc2[nH]c3ccccc3c12` [LY377604]?
**A.** Activity (Homo sapiens [7]): 10.5 bpm; half-life [8]: 9 h; Tmax [9]: 2 h; Activity (Homo sapiens [10]): 5.5 mmHg; Activity (Homo sapiens [11]): 4.2 mmHg

**Q.** For `CC(C)(Cc1ccc(Oc2ccc(C(N)=O)cn2)cc1)NC[C@H](O)COc1cccc2[nH]c3ccccc3c12` [listing 3 of 3 here], which Activity (Rattus norvegicus [12]) is on record?
**A.** Dose-dependent effect

**Q.** What about the Emax [13] of the same compound?
**A.** < 10%

**Q.** What about the Activity (Rattus norvegicus [14]) of the same compound?
**A.** Active

**Q.** And the Emax [15]?
**A.** < 10%

**Q.** What about the Emax [16] of the same compound?
**A.** 73.8%

**Q.** What about the Activity (Rattus norvegicus [17]) of the same compound?
**A.** Dose-dependent effect

**Q.** And the Activity (Rattus norvegicus [18])?
**A.** Active

**Q.** And the Emax [19]?
**A.** 55.5%
